Measurements from different studies.
Each line is one published result; the experiments were not run side by side. pIC50: −log10 of the molar value.
Organism: Plasmodium falciparum
Effect on: parasite growth

CN(Cc1cnc2nc(N)nc(N)c2n1)c1ccc(C(=O)N[C@@H](CCC(=O)O)C(=O)O)cc1
pIC50 (NF54; blood stage): 7.29

N=C(CC(O)c1nc2ccccc2c2ccc(Cl)cc12)Nc1ccc(F)cc1 (stereo not shown)
pIC50 (ELISA; DD2; 72 h; drug-resistant strain, blood stage): 7.30

O=C1C(O)=C([C@H]2CC[C@H](c3ccc(Cl)cc3)CC2)C(=O)c2ccccc21
pIC50 (SYBR Green; D6; 72 h; blood stage): 9.97

CO[C@H]1/C=C/O[C@@]2(C)Oc3c(C)c(O)c4c(O)c(c(/C=N/N5CCN(C6CCCC6)CC5)c(O)c4c3C2=O)NC(=O)/C(C)=C\C=C\[C@H](C)[C@H](O)[C@@H](C)[C@@H](O)[C@@H](C)[C@H](OC(C)=O)[C@@H]1C
pIC50 (SYBR Green; 3D7; blood stage): 6.62

CC[C@H](CC[C@@H](C)[C@H]1CC[C@H]2[C@@H]3CC=C4C[C@@H](O)CC[C@]4(C)[C@H]3CC[C@]12C)C(C)C
IC50 (SYBR Green; 3D7; 48 h; blood stage): 9.29 µg/mL

N=C(CC(O)c1nc2cc(F)ccc2c2ccc(F)cc12)Nc1ccc(F)cc1 (stereo not shown)
pIC50 (ELISA; 3D7; 72 h; blood stage): 6.39

COC1=CC(c2ccc[nH]2)=N/C1=C\c1[nH]c(Cc2ccc(OC(F)(F)F)cc2)cc1Cc1ccc(OC(F)(F)F)cc1
pIC50 (SYBR Green; D6; 72 h; blood stage): 7.60

CCN(CC)CCCC(C)Nc1ccnc2cc(Cl)ccc12 (stereo not shown)
pIC50 (ELISA; 3D7; 72 h; blood stage): 8.48

CC1=C(C)/C(=C/c2cc(-c3ccc(OC(F)(F)F)cc3)c(C)[nH]2)N=C1c1ccc[nH]1
pIC50 (SYBR Green; D6; 72 h; blood stage): < 5.60

Cc1ccc(N(c2ccc(NC(=O)CN(C)c3ccccc3N3CCCC3=O)cc2)C(C)C)cc1
pIC50 (SYBR Green; DD2; blood stage): 8.56

N=C(CC(O)c1cc2c(F)cc(F)cc2c2cc(C(F)(F)F)ccc12)Nc1ccc(Br)cc1 (stereo not shown)
pIC50 (ELISA; 3D7; 72 h; blood stage): 8.21

CC1=C(C)/C(=C/c2cc(Cc3ccc(Cl)cc3)c(C)[nH]2)N=C1c1ccc[nH]1
pIC50 (SYBR Green; D6; 72 h; blood stage): 6.22

CCCCCCOc1ccc2c(=O)c3c([nH]c2c1)CCCC3
pIC50 (SYBR Green; D6; 72 h; blood stage): 9.35

CC1=C(C)/C(=C/c2cc(-c3ccc(Cl)cc3)c(C)[nH]2)N=C1c1ccc[nH]1
pIC50 (SYBR Green; D6; 72 h; blood stage): < 5.60

COc1ccc2cc1Oc1ccc(cc1)C[C@H]1c3c(cc4c(c3Oc3cc5c(cc3OC)CCN(C)[C@@H]5C2)OCO4)CCN1C
pIC50 (NF54; blood stage): 6.73

N=C(CC(O)c1nc2ccccc2c2ccccc12)Nc1ccc(F)cc1 (stereo not shown)
pIC50 (ELISA; DD2; 72 h; drug-resistant strain, blood stage): 7.05

CC(C)(C)CC(C)(C)c1ccc(O)c(Cc2ccc(Cl)cc2Cl)c1
pIC50 (NF54; blood stage): 4.79

N=C(CC(O)c1cc2cccnc2c2cccnc12)Nc1ccc(F)cc1 (stereo not shown)
pIC50 (ELISA; DD2; 72 h; drug-resistant strain, blood stage): 5.06

CCN(CC)CCCC(C)Nc1ccnc2cc(Cl)ccc12 (stereo not shown)
pIC50 (NF54; blood stage): 7.93

N=C(CC(O)c1nc2ccccc2c2ccc(Br)cc12)Nc1ccc(F)cc1 (stereo not shown)
pIC50 (ELISA; DD2; 72 h; drug-resistant strain, blood stage): 7.33

CCCCCCCCNC(C)C(O)c1ccc(SC(C)C)cc1 (stereo not shown)
pIC50 (SYBR Green; 3D7; blood stage): 6.09

CCOC1=CC(c2ccc[nH]2)=N/C1=C\c1cc(Cc2ccc(Cl)cc2)c(C)[nH]1
pIC50 (SYBR Green; D6; 72 h; blood stage): 8.31
